# Granule exo inh = lytic granule exocytosis inhibition | TALL-104 LAMP-1 surface exposure, flow cytometry; cells stimulated with thapsigargin and PMA | inhibition, % at 10 µM | hit rate 0.66% among 360,000 | AID 651702;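 active means inhibition above about 55%, limit read from the data; inconclusive means no clear call, values can overlap the other calls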
# Myeloid diff 2 = myeloid differentiation induction; ER-HoxA9 myeloid progenitors, lysozyme-GFP differentiation, flow cytometry; calls only at 10 µM; hit rate 1% among 360,000; AID 624256;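 active means normalized GFP-positive differentiation at or above the plate's own cutoff, the solvent-only control mean plus 3 SD; inconclusive means no clear call, values can overlap the other calls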;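 further: cells exposed to compound for four days before flow analysis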
# CSN deneddyl inh = blocks human CSN-mediated cullin deneddylation. Q92905. Purified CSN, SCF-Nedd8-OG deneddylation, fluorescence polarization. inhibition, % at 12.5 µM. hit rate 0.38% among 360,000. AID 651999;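 active means pattern-corrected inhibition above about 35%, with an unprinted fluorescence ratio check between 0.5 and 1.5, limit read from the data, passing the limit was not always enough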;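 further: 0% = enzyme with substrate and 100% = substrate without enzyme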
#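 Material: purified human Csn5 enzyme expressed in HEK293T cells / Medium: Tris buffer pH 7.5, NaCl, DTT, Tween-20, trehalose, ovalbumin / Compound dosing: 12.5 µM single point / Schedule: 90 min incubation of compound, enzyme and substrate at room temperature / Signal: fluorescence polarization of the substrate / Control set: no-enzyme wells high, enzyme-with-substrate wells low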
# HNF4A DNA FP = change in binding of human HNF4 alpha to DNA; P41235; activity change, % at 10 µM; HNF4a-FITC DNA binding, fluorescence polarization, 1 h; AID 1224865; hit rate 0.3% among 360,000; in the data active means activity change above about 30%, passing the limit was not always enough
# Target sequence (P41235 whole entry, looked up): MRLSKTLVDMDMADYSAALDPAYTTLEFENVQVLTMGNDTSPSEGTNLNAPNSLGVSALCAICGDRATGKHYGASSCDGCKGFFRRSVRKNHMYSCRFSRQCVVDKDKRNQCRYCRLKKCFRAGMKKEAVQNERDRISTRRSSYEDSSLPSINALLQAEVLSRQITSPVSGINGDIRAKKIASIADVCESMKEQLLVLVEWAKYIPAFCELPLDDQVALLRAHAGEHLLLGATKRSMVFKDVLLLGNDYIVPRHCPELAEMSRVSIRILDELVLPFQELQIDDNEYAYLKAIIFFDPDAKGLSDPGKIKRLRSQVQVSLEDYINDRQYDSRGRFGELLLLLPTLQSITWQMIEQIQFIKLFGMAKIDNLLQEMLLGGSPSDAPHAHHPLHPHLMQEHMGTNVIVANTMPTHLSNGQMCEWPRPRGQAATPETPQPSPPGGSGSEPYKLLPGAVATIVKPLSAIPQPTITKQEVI
# * hit, by the source's call; i = inactive; ? = inconclusive; . = not tested or not shown; + = active, no number; ! = not active in a repeat. Only some compounds are listed: those with a hit (about 2.2% of all), similar ones and a draw of the others.
SMILES,Granule exo inh,Myeloid diff 2,CSN deneddyl inh,HNF4A DNA FP
CC(=O)N(\C=C/C=C/C=C1\Sc2ccccc2C1=O)c1ccccc1,0,i,1,49*
COc1ccccc1-n1c(SC(C)C(=O)NCC2CCCO2)nc2cc(Cl)ccc2c1=O (centres undefined),5,i,1,3
Cc1ccc(S(=O)(=O)N2C[C@H]3n4c(=O)ccc(=O)n4C[C@H](OC(=O)Nc4c(C)noc4C)[C@@]3(O)C2)cc1,2,i,3,4
COc1ccc(CCCC(=O)NC2CCCCC2)cc1,2,i,-2,0
CCCN(CCC)S(=O)(=O)c1cccc(C(=O)Nc2ccc3c(c2)OCO3)c1,-2,i,-7,-3
CCCCc1ccc(-c2csc(/C(C#N)=C\c3ccc(C)o3)n2)cc1,-6,i,38*,45*
COc1cccc(OCc2cc(C(=O)N(C)CCOc3ccc(C)cc3)no2)c1,-16,i,3,-5
Cc1cc(NC(=O)C(C)SCC(=O)Nc2nnc(CC(C)C)s2)no1 (centres undefined),-5,.,-3,3
O=C(N/N=C/c1ccccc1)c1ccc(N2CCCC2=O)cc1,2,i,2,5
CN(CCOc1ccc(Cl)cc1)C(=O)c1cc([N+](=O)[O-])ccc1N1CCOCC1,54,i,7,-2
CC1(C)CC(Nc2ccc(Nc3ccccc3)cc2)CC(C)(C)N1,83*,i,2,5
O=C1CSC(=Nc2cccc([N+](=O)[O-])c2)N1,-9,i,-2,0
CCc1ccc2c(c1)/C(=C/C(=O)c1cccs1)C(=O)N2,104*,?,2,2
Cc1c(C=O)c2cc(OCc3ccccc3)ccc2n1C,69*,i,1,-2
CC1(C)Nc2cccc3cccc(c23)N1,63*,?,2,-1
O=C(COC(=O)c1cc(S(=O)(=O)N2CCOCC2)ccc1Cl)c1ccc[nH]1,-6,+,5,2
COc1ccc(NC(=O)CC(C)NCCCN2CCCC2=O)cc1 (centres undefined),0,+,-2,-2
O=C(CC1C(=O)NCCN1C(=O)Nc1ccccc1)Nc1ccc(F)cc1 (centres undefined),27,i,-1,1
O=C(O)c1cn(-c2ccc(F)cc2)c2cc(Cl)c(F)cc2c1=O,-1,.,-3,4
Cc1ncsc1CCSc1n[nH]c(=O)n1-c1ccccc1,7,i,1,-4
Cc1ccc(N2C(=O)c3cccc4c([N+](=O)[O-])ccc(c34)C2=O)c2cccnc12,13,?,0,-9
O=C(O)c1ccc(S(=O)(=O)NCC2CCCCC2)cc1,2,i,-3,72*
CC(C)N(Cc1ccccc1)S(=O)(=O)c1ccc(Cl)nc1,13,i,3,1
COc1ccc(OC)c(N/C(=N/C(=S)Nc2ccccc2)Nc2nc(C)cc(C)n2)c1,14,+,0,-3
Cc1nn(-c2ccc(F)cc2)c(Cl)c1C(=O)OC(C)C(=O)N(C)C1CCCCC1 (centres undefined),-1,i,2,-2
SMILES,Granule exo inh,Myeloid diff 2,CSN deneddyl inh,HNF4A DNA FP
CC1(C)CC[C@]2(C(=O)O)CC[C@]3(C)C(=CCC4[C@@]5(C)CC[C@H](O)C(C)(C)C5CC[C@]43C)C2C1 (some centres undefined),56*,i,1,-7
Cc1cc(C)nc(N(C#N)CCOc2ccc(Cl)cc2)n1,77*,i,4,2
N#CCc1ccc(C(=O)c2ccccc2F)s1,4,+,3,1
CCc1ccc2nc(N(CCN(C)C)C(=O)/C=C/c3cccs3)sc2c1,67*,?,2,1
Cc1ccc(O)c(NC(=O)c2cccc(S(=O)(=O)N3CCCCC3)c2)c1,2,+,6,3
CSc1nsc(/C=C/Nc2ccc(O)cc2C)c1C#N,0,+,17,111
CCNc1ccc(Br)cc(C(=O)/C=C/c2c(Cl)cccc2Cl)c1=O,78*,+,37*,3
CC(C)(C)c1ccc(C(=O)N2CCCC2c2cccs2)cc1 (centres undefined),8,i,1,6
O=C(NCCN1CCOCC1)c1ccc2c(c1)N(Cc1ccccc1F)C(=O)c1ccccc1S2,-2,+,-4,0
COc1ccccc1C/C(N)=N/OC(=O)COc1cccc2ccccc12,-2,i,4,5
